# Bioassay records deposited in PubChem by several laboratories.
# MEX-5 binding: MEX-5 zinc finger RNA-binding disruptors – biochemical, C. elegans, fluorescence polarization, MLPCN library, primary screen; Zinc finger protein mex-5 (Caenorhabditis elegans), Q9XUB2; MEX-5/FITC-TCR2 RNA binding; active compounds read low; activity score (negative = inhibition of binding), % at 10 µM; hit rate 0.38% among 300,000; AID 1832, 2009;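 active = inhibition past about -25% in most replicates, and total fluorescence under double the plate's negative control median, limit read from the data; inconclusive = replicates evenly split on the limit, or fluorescence at least double controls; inactive = too little inhibition in most replicates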;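 also: 0% = DMSO and -100% = 5 µM competing unlabeled TCR2 RNA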
# RanGTP-Imp inh: inhibitors of RanGTP-importin-beta interaction, primary screen, biochemical, FRET, CFP-Ran, YFP-importin-beta, homogeneous. cell-free CFP-Ran/YFP-importin-beta FRET ratio. hit rate 1.1% among 300,000. AID 2216, 2009. Ran GTPase (GTP-bound) - importin-beta complex. inhibition, % (no concentration beside the values);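 active = more than half of the replicate wells show a fall in the fluorescence ratio signal beyond about 16%, limit read from the data, passing the limit was not always enough; inconclusive = exactly half of the replicate wells pass the set limit; inactive = fewer than half of replicates pass the limit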;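 also: 0% = DMSO wells and 100% = Ran loaded with GDP instead of GTP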
# Runt-SMMHC FRET: inhibitors of RUNX1 Runt–CBFb-SMMHC binding, primary screen, biochemical, FRET, Cerulean-Runt, Venus-CBFb-SMMHC, uHTS. Runt-related transcription factor 1 (Homo sapiens) + Core-binding factor subunit beta …. Cerulean-Runt/Venus-CBFb-SMMHC FRET ratio 530/480, 1 h. inhibition, % at 20 µM. hit rate 0.74% among 220,000. AID 1434, 2008;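 active = mean inhibition across duplicate retests at 20 µM reaching about 50%, limit read from the data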;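 also: 0% = DMSO wells and 100% = wells with excess untagged CBFb-SMMHC; inhibitors lower the FRET ratio by blocking Runt binding to CBFb-SMMHC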
# Target sequence (Q01196 whole entry, looked up): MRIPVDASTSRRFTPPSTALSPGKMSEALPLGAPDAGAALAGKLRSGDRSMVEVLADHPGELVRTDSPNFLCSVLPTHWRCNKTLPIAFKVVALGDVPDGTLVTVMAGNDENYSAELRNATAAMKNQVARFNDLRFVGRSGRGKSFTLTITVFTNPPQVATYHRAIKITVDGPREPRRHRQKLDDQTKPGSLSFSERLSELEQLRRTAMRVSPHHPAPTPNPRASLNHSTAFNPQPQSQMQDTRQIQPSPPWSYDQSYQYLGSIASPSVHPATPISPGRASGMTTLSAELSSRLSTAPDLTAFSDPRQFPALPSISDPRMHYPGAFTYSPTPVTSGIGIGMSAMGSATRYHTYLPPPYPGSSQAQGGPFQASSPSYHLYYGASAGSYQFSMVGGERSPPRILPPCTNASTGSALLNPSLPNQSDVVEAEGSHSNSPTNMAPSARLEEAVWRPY
# Target sequence (Q13951 whole entry, looked up): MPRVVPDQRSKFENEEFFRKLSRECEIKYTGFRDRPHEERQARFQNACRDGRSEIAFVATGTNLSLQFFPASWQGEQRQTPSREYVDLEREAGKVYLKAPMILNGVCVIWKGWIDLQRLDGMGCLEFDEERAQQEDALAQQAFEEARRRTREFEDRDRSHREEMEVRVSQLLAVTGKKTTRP
# Runt-CBFb FRET: inhibitors of RUNX1 Runt–CBFb binding, primary screen, biochemical, FRET, Cerulean-Runt, Venus-CBFb, uHTS; Runt-related transcription factor 1 (Homo sapiens) + Core-binding factor subunit beta …; Cerulean-Runt/Venus-CBFb FRET ratio 530/480, 1 h; inhibition, % at 20 µM; hit rate 0.46% among 220,000; AID 1496, 2009;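 active = inhibition over about 50% at 20 µM in the single-dose screen, limit read from the data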;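 also: 0% = DMSO wells and 100% = excess unlabeled CBFb competitor control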
#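 Measured by: fluorescence energy transfer, 422 nm excitation, 530/480 nm emission; test system: Cerulean-tagged RUNX1 Runt domain (FRET donor) fusion protein; buffer or medium: Tris pH 7.5 buffer with BSA; compound: one dose, 20 µM compound, 1% DMSO; times: two 1 h room-temperature incubations shielded from light; benchmarks: unlabeled CBFb 5 µM, positive control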
# EBV gp42 inh: Epstein-Barr virus gp42 inhibitors, primary screen, biochemical, uHTS, fluorescence polarization. Glycoprotein 42 (Epstein-Barr virus (strain AG876)), Q1HVG2. Fluorescence polarization binding assay, mP read-out. inhibition, % (tested at 21.74 µM). hit rate 0.42% among 220,000; in the data active = inhibition above about 50%
# LANA-H2A inh: blockers of LANA interaction with H2A/H2B – biochemical, FP readout, HTS, primary screen. hit rate 0.6% among 320,000. Protein LANA1 (Human herpesvirus 8 type P (isolate GK18)), Q9QR71. cell-free LANA-H2A/H2B peptide, fluorescence polarization. inhibition, % (concentration not given with the values). AID 2629, 2010; in the data active = inhibition mostly above about 10%, no sharp cut-off; inactive = mostly below about 6.7%
# * marks the source's active call; other numbers are inactive results; i = inactive; ? = inconclusive; / = no result shown; + = active, no number; ! = a repeat was not active. The list is not random: actives were taken first. Their share in the collection is about 2.4%.
SMILES,MEX-5 binding,RanGTP-Imp inh,Runt-SMMHC FRET,Runt-CBFb FRET,EBV gp42 inh,LANA-H2A inh
Cc1c(CN2CCCCC2)c(O)n(CCCO)c(=O)c1C#N,-46*,-1,-21,-7,-4,-5
Cc1sc(NC(=O)CN2C(=O)NC3(CCCC3)C2=O)nc1-c1ccc(F)cc1,-1,4,/,/,/,1
CC(=O)N1c2ccc(S(=O)(=O)N3CCC(C(=O)NCc4ccc(C)cc4)CC3)cc2CC1C (stereo not drawn),-2,?,/,/,/,1
O=C(NC1CC1)c1ccc(CS(=O)c2ccc(Br)cc2)o1 (stereo not drawn),-2,0,/,/,/,4
CCNc1nc(C)c(CN(C(C)=O)c2ccccc2)nc1C#N,-1,4,91*,32,-10,1
COc1ccc(N2CCN(C(=O)COC(=O)c3ccco3)CC2)cc1,0,3,/,/,/,-1
CCn1nc(-c2ccccc2)c2nc3ccccc3nc21,?,-36,-2,-104,93*,7
O=C(Nc1ccccc1)c1ccc2nc(-c3ccco3)c(-c3ccco3)nc2c1,-1,36*,-31,1,-4,-2
CCN(CC(=O)NCc1ccc(F)cc1)CC(=O)Nc1ccc(S(=O)(=O)N2CCCC2)cc1,2,17*,0,-5,8,-1
CN1CCc2c(sc(NC(=O)c3ccc(S(=O)(=O)N4CCCC4)cc3)c2C(N)=O)C1,-19,41*,/,/,/,-2
Cc1ccc(N2CC(C(=O)N3CCN(Cc4ccc5c(c4)OCO5)CC3)CC2=O)cc1 (stereo not drawn),1,-2,/,/,/,52*
CC1CCCCC1NC(=O)Cn1cc([N+](=O)[O-])ccc1=O (stereo not drawn),/,/,/,/,/,15*
COc1cccc2sc3ccc(C#CC4(N)CCCCC4)cc3c(=O)c12,1,55*,/,/,/,0
CN(C)c1c2ccccc2nc2c(F)c(F)c(F)c(F)c12,2,23*,102,/,-74,3
CC(C)C1OC2(C)OC(=N)C1(C#N)C(C#N)(C#N)C2c1ccccc1 (stereo not drawn),-6,32*,63*,40,31,4
CCN(C[C@H]1N[C@@](C)(C(=O)OC)[C@H]2C(=O)N(C)C(=O)[C@@H]12)C(=O)c1ccc(C)cc1,/,/,/,/,/,67*
Cc1ccc2[nH]c(O)c(N=NC(=O)c3ccc(NS(=O)(=O)c4cccs4)cc3)c2c1,0,2,-6,-1,58*,-1
Cc1nc(N)c(C#N)c(-c2ccccc2)c1C,1,2,2,-1,-14,4
Cc1ccc2nc(N3CCN(C(=O)CCC(=O)O)CC3)nc(-c3ccccc3)c2c1,-1,30*,/,/,/,0
O=C(COC(=O)/C=C/c1ccc(F)cc1)NC1CCCCCC1,/,/,/,/,/,3
COc1ccc(N2CCN(CC(=O)N3c4ccccc4CC3C)CC2)cc1 (stereo not drawn),-2,3,/,/,/,-3
Cc1c(N(C)C)nc2ccccc2c1N,1,3,1,-1,-15,-4
COc1ccc2nc(-n3c(O)c(C4=c5ccccc5=NC4=O)[nH]c3=S)sc2c1,0,-10,-12,-12,115*,i
CC(C)n1nc(C(=O)OCn2nnc3ccccc3c2=O)c2ccccc2c1=O,-1,-2,0,-3,4,5
COC(=O)c1ccccc1NC1CC(=O)N(c2c(C)cccc2C)C1=O (stereo not drawn),3,-2,-5,6,-18,96*
SMILES,MEX-5 binding,RanGTP-Imp inh,Runt-SMMHC FRET,Runt-CBFb FRET,EBV gp42 inh,LANA-H2A inh
CC12CC3(C)CC(C)(C1)CC(C(=O)NCc1ccccn1)(C2)C3,-1,34*,-2,-5,-2,3
Cc1c(O)ccc2c(CN(C)Cc3ccccc3)cc(=O)oc12,0,23*,81*,46,8,5
CCOC(=O)C1CCCN(c2nc3ccccc3nc2C(C#N)C(=O)OCC)C1 (stereo not drawn),-7,9,-19,-18,1,7
COc1ccc(CC(=O)Nc2nncs2)cc1OC,-1,3,83,89*,-9,0
CC(c1ccccc1)C1CC(=O)N(c2cc(Cl)ccn2)C1=O (stereo not drawn),1,-2,-1,1,-3,-4
CC(=O)Nc1ccc(S(=O)(=O)NNC(=O)C(=O)NNc2ccccn2)cc1,-45*,0,3,7,-8,-4
CC(=O)Oc1ccc(C(=O)Nn2cnnc2)cc1,3,11,/,/,/,18*
CCOC(=O)c1cnc2ccccc2c1NCCO,-1,?,0,-1,-15,16*
COc1ccccc1N(C)S(=O)(=O)c1ccc(C(=O)NC2CCCCC2)cc1,/,/,/,/,/,i
COc1ccc(-c2onc3ccc(C(=O)/C=C/N(C)C)cc23)cc1,-13,-7,/,/,/,-1
CO[C@H]1/C=C/O[C@@]2(C)Oc3c(C)c(O)c4c(O)c(c(C=NN5CCN(C)CC5)c(O)c4c3C2=O)NC(=O)/C(C)=C\C=C\[C@H](C)[C@H](O)[C@@H](C)[C@@H](O)[C@@H](C)[C@H](OC(C)=O)[C@@H]1C,/,/,/,/,/,1
Cc1ccc(NC(=O)CN2C(=O)S/C(=C\c3ccc(-c4cccc(C(=O)O)c4C)o3)C2=O)cc1,-15,42*,-10,25,-38,3
COc1ccccc1N1CCN(CC(O)COc2cccc3ccccc23)CC1 (stereo not drawn),0,-4,-3,-2,-2,24*!
COCCn1cnc2c1c(=O)n(Cc1c(F)cccc1Cl)c(=O)n2Cc1ccccc1,2,-1,/,/,/,4
Cc1nnc(SCc2cc(=O)oc3cc(O)ccc23)n1Cc1ccccc1,1,12,127*,85*,-8,-5
CCOC(=O)/C(C#N)=C/c1c(N2CCN(CC)CC2)nc2c(C)cccn2c1=O,-5,99*,/,/,/,-2
CC(C)OP(=O)(c1ccccc1)c1ccccc1,0,3,2,2,-9,-5
